The term EC50 denotes the concentration at which the effect is half-maximal. What is called ED50 is the midpoint of the dose-response relation.

This note sets out measurements from ChEMBL document CHEMBL1135836, “Cyclodextrin-derived host molecules as reversal agents for the neuromuscular blocker rocuronium bromide: synthesis and structure-activity relationships” (J Med Chem, 2002).

Assay type in all cases: functional
The species entered for test [1] is Mus musculus. In words: In vitro reversal activity versus ~90% block by rocuronium in isolated mouse hemidiaphragm, expressed as % of maximum reversal at 216 uM conc.
The species entered for test [2] is Mus musculus. Put plainly: In vitro reversal activity versus ~90% block by rocuronium in isolated mouse hemidiaphragm, expressed as effective conc.
Test [3] has as its system Cavia porcellus. In words: In vivo reversal activity versus ~90% block by rocuronium in guinea pig. The procedure, abridged:
(§1)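 Male Dunkin-Hartley guinea pigs (600-900 g), anaesthetized ip with pentobarbitone 10 mg/kg plus urethane 1000 mg/kg, tracheotomized and ventilated. Continuous iv rocuronium infusion (~10 nmol kg-1 min-1) was raised to a steady 85-90% block. Increasing iv doses of agent were given cumulatively. ED50 = 50% recovery versus preblock twitch, by regression. Mean ± SEM of at least two experiments, or one.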

In test [4] the test system is Cavia porcellus. Put plainly: In vivo reversal activity versus ~90% block by rocuronium in guinea pig, expressed as % of maximum reversal at 3.9 umol/kg conc. The procedure, abridged: (§2)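 Male Dunkin-Hartley guinea pigs (600-900 g) anaesthetized ip with pentobarbitone 10 mg/kg plus urethane 1000 mg/kg, tracheotomized and artificially ventilated. Continuous iv rocuronium bromide infusion (~10 nmol kg-1 min-1) raised until steady-state twitch block of 85-90%. Increasing single iv doses of reversal agent given by a separate catheter. Max reversal is peak twitch recovery versus preblock height at highest dose tested; means ± SEM, n ≥ 2 or single experiment.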

The species entered for test [5] is Mus musculus. In words: In vitro reversal activity versus ~90% block by rocuronium in isolated mouse hemidiaphragm, expressed as % of maximum reversal at 18 uM conc.
The test system of test [6] is Cavia porcellus. Put plainly: In vivo reversal activity versus ~90% block by rocuronium in guinea pig, expressed as % of maximum reversal at 12 umol/kg conc. An outline of the steps: as §2
For test [7], the species on record is Mus musculus. In words: In vitro reversal activity versus ~90% block by rocuronium in isolated mouse hemidiaphragm, expressed as % of maximum reversal at 144 uM conc.
Test [8] has as its system Cavia porcellus. In words: In vivo reversal activity versus ~90% block by rocuronium in guinea pig, expressed as % of maximum reversal at 10 umol/kg conc. An outline of the steps: as §1
The species named for test [9] is Mus musculus. Put plainly: In vitro reversal activity versus ~90% block by rocuronium in isolated mouse hemidiaphragm, expressed as % of maximum reversal at 2.2 uM conc.
For test [10], the system named is Cavia porcellus. In words: In vivo reversal activity versus ~90% block by rocuronium in guinea pig, expressed as % of maximum reversal at 1.4 umol/kg conc. An outline of the steps: as §1
The subject of test [11] is Cavia porcellus. In words: In vivo reversal activity versus ~90% block by rocuronium in guinea pig, expressed as % of maximum reversal at 316 umol/kg conc. An outline of the steps: as §2
The species named for test [12] is Mus musculus. In words: In vitro reversal activity versus ~90% block by rocuronium in isolated mouse hemidiaphragm, expressed as % of maximum reversal at 360 uM conc.

`O=C([O-])c1ccccc1SCC1O[C@@H]2O[C@@H]3C(CSc4ccccc4C(=O)[O-])O[C@H](O[C@@H]4C(CSc5ccccc5C(=O)[O-])O[C@H](O[C@@H]5C(CSc6ccccc6C(=O)[O-])O[C@H](O[C@@H]6C(CSc7ccccc7C(=O)[O-])O[C@H](O[C@@H]7C(CSc8ccccc8C(=O)[O-])O[C@H](O[C@@H]8C(CSc9ccccc9C(=O)[O-])O[C@H](O[C@@H]9C(CSc%10ccccc%10C(=O)[O-])O[C@H](O[C@H]1C(O)C2O)C(O)C9O)C(O)C8O)C(O)C7O)C(O)C6O)C(O)C5O)C(O)C4O)C(O)C3O.[Na+].[Na+].[Na+].[Na+].[Na+].[Na+].[Na+].[Na+]` (some centres not stated): the Max reversal in [1] was 42.3%. For the same compound, in [2], the EC50 came to 227 µM.

Consider `OCCCCSCC1O[C@@H]2O[C@@H]3C(CSCCCCO)O[C@H](O[C@@H]4C(CSCCCCO)O[C@H](O[C@@H]5C(CSCCCCO)O[C@H](O[C@@H]6C(CSCCCCO)O[C@H](O[C@@H]7C(CSCCCCO)O[C@H](O[C@@H]8C(CSCCCCO)O[C@H](O[C@@H]9C(CSCCCCO)O[C@H](O[C@H]1C(O)C2O)C(O)C9O)C(O)C8O)C(O)C7O)C(O)C6O)C(O)C5O)C(O)C4O)C(O)C3O` (some centres not stated), for which, in [3], the ED50 was found to be 3.94 µmol/kg. Besides, the Max reversal came to 52.8% in test [4] and 78.9% in [5]. Also, the EC50 in [2] is 6.5 µM.

As to `O=C([O-])CCSCC1O[C@@H]2O[C@@H]3C(CO)O[C@H](O[C@@H]4C(CO)O[C@H](O[C@@H]5C(CO)O[C@H](O[C@@H]6C(CO)O[C@H](O[C@@H]7C(CO)O[C@H](O[C@@H]8C(CO)O[C@H](O[C@@H]9C(CO)O[C@H](O[C@H]1C(O)C2O)C(O)C9O)C(O)C8O)C(O)C7O)C(O)C6O)C(O)C5O)C(O)C4O)C(O)C3O.[Na+]` (some centres not stated), in test [3], the ED50 is 1.3 µmol/kg. The Max reversal in [6] worked out at 100.6%; in test [7] it was 94.5%. For the same compound, the EC50 in [2] was 17.2 µM.

Regarding `C[C@H](CSCC1O[C@@H]2O[C@@H]3C(CSC[C@H](C)C(=O)N4CCCC4C(=O)[O-])O[C@H](O[C@@H]4C(CSC[C@@H](C)C(=O)N5CCCC5C(=O)[O-])O[C@H](O[C@@H]5C(CSC[C@@H](C)C(=O)N6CCCC6C(=O)[O-])O[C@H](O[C@@H]6C(CSC[C@H](C)C(=O)N7CCCC7C(=O)[O-])O[C@H](O[C@@H]7C(CSC[C@@H](C)C(=O)N8CCCC8C(=O)[O-])O[C@H](O[C@@H]8C(CSC[C@H](C)C(=O)N9CCCC9C(=O)[O-])O[C@H](O[C@@H]9C(CSC[C@@H](C)C(=O)N%10CCCC%10C(=O)[O-])O[C@H](O[C@H]1C(O)C2O)C(O)C9O)C(O)C8O)C(O)C7O)C(O)C6O)C(O)C5O)C(O)C4O)C(O)C3O)C(=O)N1CCCC1C(=O)[O-].[Na+].[Na+].[Na+].[Na+].[Na+].[Na+].[Na+].[Na+]` (some centres not stated), in test [3], the median effective dose (ED50) was 1.49 µmol/kg. Moreover, the figures for the Max reversal in test [5] and in [8] were 35.7% and 103.6%, respectively. For the same compound, the EC50 in test [2] was found to be 33.9 µM.

Regarding `O=C([O-])c1ccc(SCC2O[C@@H]3O[C@@H]4C(CSc5ccc(C(=O)[O-])cc5)O[C@H](O[C@@H]5C(CSc6ccc(C(=O)[O-])cc6)O[C@H](O[C@@H]6C(CSc7ccc(C(=O)[O-])cc7)O[C@H](O[C@@H]7C(CSc8ccc(C(=O)[O-])cc8)O[C@H](O[C@@H]8C(CSc9ccc(C(=O)[O-])cc9)O[C@H](O[C@@H]9C(CSc%10ccc(C(=O)[O-])cc%10)O[C@H](O[C@@H]%10C(CSc%11ccc(C(=O)[O-])cc%11)O[C@H](O[C@H]2C(O)C3O)C(O)C%10O)C(O)C9O)C(O)C8O)C(O)C7O)C(O)C6O)C(O)C5O)C(O)C4O)cc1.[Na+].[Na+].[Na+].[Na+].[Na+].[Na+].[Na+].[Na+]` (some centres not stated), the Max reversal in test [9] was found to be 97%; in test [10] it was 97.6%. In addition, the ED50 in test [3] turned out to be 0.12 µmol/kg. Also, the half-maximal effective concentration (EC50) in test [2] came out at 1 µM.

For `OC[C@H]1O[C@@H]2O[C@H]3[C@H](O)[C@@H](O)[C@@H](O[C@H]4[C@H](O)[C@@H](O)[C@@H](O[C@H]5[C@H](O)[C@@H](O)[C@@H](O[C@H]6[C@H](O)[C@@H](O)[C@@H](O[C@H]7[C@H](O)[C@@H](O)[C@@H](O[C@H]8[C@H](O)[C@@H](O)[C@@H](O[C@H]1[C@H](O)[C@H]2O)O[C@@H]8CO)O[C@@H]7CO)O[C@@H]6CO)O[C@@H]5CO)O[C@@H]4CO)O[C@@H]3CO` [BETADEX], the ED50 in test [3] turned out to be 20 µmol/kg. The values for the Max reversal in [11] and in test [12] were 92.9% and 29%, respectively. Further, in test [2], the EC50 is above 360 µM.
